Measured values taken from PMC3276691 (Journal of Medicinal Chemistry, 2012).
pIC50: −log10 of the molar value.

Key:
[1] = tested on: human peripheral blood mononuclear cells; test: IFN-α induction in human PBMCs; format: cell-based; conditions: hPBMCs, 12 h, graded concentrations
Outline: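 PBMCs from healthy donors, isolated by Ficoll-Hypaque gradient centrifugation and stimulated with graded concentrations of test compound for 12 h. Supernatants collected by centrifugation and diluted 1:20. IFN-α measured in triplicate by high-sensitivity human IFN-α-specific ELISA.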

TLR7 [2] = test: Inhibition of TLR7-mediated cytokine and chemokine production in hPBMCs; format: cell-based; conditions: Homo sapiens, 12 h, read-out: IC50, inhibition of TLR7-induced cytokine and chemokine release
TLR8 [3] = test: Inhibition of TLR8-mediated cytokine and chemokine production in hPBMCs; format: cell-based, human; conditions: 12 h, proinflammatory cytokines (Fig. 4)
TLR7 [4] = test: Schild plot analysis of inhibition of TLR7-induced activation; format: cell-based, human; conditions: imidazoquinoline TLR7-specific agonist, checker-board format
TLR8 [5] = test: Schild plot analysis of inhibition of TLR8-induced activation; format: cell-based, human; conditions: CL075 TLR8-specific agonist, checker-board format

Compound | IFN-α induction [1] | pIC50 (TLR7 [2]) | Inhibition of TNF-α and IL-1β production (TLR8 [3]) | Schild plot slope, TLR7 inhibition (TLR7 [4]) | Schild plot slope, TLR8 inhibition (TLR8 [5])
CCCCc1nc2c(N)nc3ccccc3c2n1Cc1ccc(CNC(=O)CCCCCCCCCCC(=O)NCc2ccc(Cn3c(CCCC)nc4c(N)nc5ccccc5c43)cc2)cc1 [Compound 10c] | most potent |  |  |  | 
Nc1nc2ccccc2c2c1nc(CCCc1nc3c(N)nc4ccccc4c3n1Cc1ccccc1)n2Cc1ccccc1 [Compound 4a, 2,2′-(propane-1,3-diyl)bis(1-benzyl-1H-imidazo[4,5-c]quinolin-4-amine)] |  | 6.52 to 7.30 | potently inhibits | 1.12 | 0.51
CCN(CC)CCCC(C)Nc1ccnc2cc(Cl)ccc12 (stereo not drawn) [Chloroquine, chloroquine, reference compound] |  |  | feeble inhibitor |  | 
